Reference: ChEMBL document CHEMBL1128581, “Structure-activity relationships of analogues of thapsigargin modified at O-11 and O-12” (J Med Chem, 1995)
One block for each compound: values may come before it.

Experiments:
Oryctolagus cuniculus [1] = organism: Oryctolagus cuniculus; assay: Inhibition of the [Ca2+]-ATPase by the compound (20 nM) was determined by the decrease in rate of formation of inorganic phosphate compared to control; parameters: scale not given: the % may be the effect or the level left
In short: (§1)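 Leaky SR vesicles (5 μg/mL protein) from New Zealand white rabbit hind-leg muscle in pH 7.0 buffer: KCl 120 mM, MOPS 25 mM, EGTA 0.5 mM, CaCl2 0.44 mM, MgCl2 2 mM, A23187 1 μM. Compound added in DMSO (<1%), 5 min preincubation at 30 °C, then ATP 1 mM final. Pi read by malachite green at ≥8 time points; rate from slope.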

Oryctolagus cuniculus [2] = organism: Oryctolagus cuniculus; assay: Inhibition of the [Ca2+] - ATPase by coincubation of the enzyme with the Thapsigargin (activity=53.9) along with the compound at 1 nM concentration; parameters: scale not given: the % may be the effect or the level left
[3] = Activity against [Ca2+]-ATPase in rabbit white skeletal muscle sarcoplasmic reticulum vesicles
Oryctolagus cuniculus [4] = organism: Oryctolagus cuniculus; assay: Inhibition of the [Ca2+]-ATPase by coincubation of the enzyme with the Thapsigargin (activity=53.9) along with the compound at 100 nM concentration; parameters: scale not given: the % may be the effect or the level left
Oryctolagus cuniculus [5] = organism: Oryctolagus cuniculus; assay: Inhibition of the [Ca2+]-ATPase by the compound (1 nM) was determined by the decrease in rate of formation of inorganic phosphate compared to control; parameters: scale not given: the % may be the effect or the level left; in short: as §1
Oryctolagus cuniculus [6] = organism: Oryctolagus cuniculus; assay: Inhibition of the [Ca2+]-ATPase by the compound (100 nM) was determined by the decrease in rate of formation of inorganic phosphate compared to control; parameters: scale not given: the % may be the effect or the level left; in short: as §1
Oryctolagus cuniculus [7] = organism: Oryctolagus cuniculus; assay: Inhibition of the [Ca2+]-ATPase by coincubation of the enzyme with the Thapsigargin (activity=53.9) along with the compound at 20 nM concentration; parameters: scale not given: the % may be the effect or the level left
Oryctolagus cuniculus [8] = organism: Oryctolagus cuniculus; assay: Inhibition of the [Ca2+]-ATPase by coincubation of the enzyme with the Thapsigargin (activity=56.5) along with the compound at 5000 nM concentration; parameters: scale not given: the % may be the effect or the level left
Oryctolagus cuniculus [9] = organism: Oryctolagus cuniculus; assay: Inhibition of the [Ca2+]-ATPase by the compound (500 nM) was determined by the decrease in rate of formation of inorganic phosphate compared to control; parameters: scale not given: the % may be the effect or the level left; in short: as §1
Oryctolagus cuniculus [10] = organism: Oryctolagus cuniculus; assay: Inhibition of the [Ca2+]-ATPase by coincubation of the enzyme with the Thapsigargin (activity=56.5) along with the compound at 500 nM concentration; parameters: scale not given: the % may be the effect or the level left
[11] = Activity against [Ca2+]-ATPase in rabbit white muscle sarcoplasmic reticulum vesicles
Oryctolagus cuniculus [12] = organism: Oryctolagus cuniculus; assay: Inhibition of the [Ca2+]-ATPase by the compound (5000 nM) was determined by the decrease in rate of formation of inorganic phosphate compared to control; parameters: scale not given: the % may be the effect or the level left; in short: as §1
Oryctolagus cuniculus [13] = organism: Oryctolagus cuniculus; assay: Inhibition of the [Ca2+]-ATPase by coincubation of the enzyme with the Thapsigargin (activity=56.5) along with the compound at 100 nM concentration; parameters: scale not given: the % may be the effect or the level left
Oryctolagus cuniculus [14] = organism: Oryctolagus cuniculus; assay: Inhibition of the [Ca2+]-ATPase by coincubation of the enzyme with the Thapsigargin (activity=53.3) along with the compound at 100 nM concentration; parameters: scale not given: the % may be the effect or the level left
Oryctolagus cuniculus [15] = organism: Oryctolagus cuniculus; assay: Inhibition of the [Ca2+]-ATPase by coincubation of the enzyme with the Thapsigargin (activity=53.3) along with the compound at 1 nM concentration; parameters: scale not given: the % may be the effect or the level left
Oryctolagus cuniculus [16] = organism: Oryctolagus cuniculus; assay: Inhibition of the [Ca2+]-ATPase by coincubation of the enzyme with the Thapsigargin (activity=53.3) along with the compound at 20 nM concentration; parameters: scale not given: the % may be the effect or the level left
Oryctolagus cuniculus [17] = organism: Oryctolagus cuniculus; assay: Inhibition of the [Ca2+]-ATPase by coincubation of the enzyme with the Thapsigargin (activity=56.7) along with the compound at 50000 nM concentration; parameters: scale not given: the % may be the effect or the level left
Oryctolagus cuniculus [18] = organism: Oryctolagus cuniculus; assay: Inhibition of the [Ca2+]-ATPase by coincubation of the enzyme with the Thapsigargin (activity=56.7) along with the compound at 10000 nM concentration; parameters: scale not given: the % may be the effect or the level left
Oryctolagus cuniculus [19] = organism: Oryctolagus cuniculus; assay: Inhibition of the [Ca2+]-ATPase by the compound (50000 nM) was determined by the decrease in rate of formation of inorganic phosphate compared to control; parameters: scale not given: the % may be the effect or the level left; in short: as §1
Oryctolagus cuniculus [20] = organism: Oryctolagus cuniculus; assay: Inhibition of the [Ca2+]-ATPase by the compound (1000 nM) was determined by the decrease in rate of formation of inorganic phosphate compared to control; parameters: scale not given: the % may be the effect or the level left; in short: as §1
Oryctolagus cuniculus [21] = organism: Oryctolagus cuniculus; assay: Inhibition of the [Ca2+]-ATPase by coincubation of the enzyme with the Thapsigargin (activity=56.7) along with the compound at 1000 nM concentration; parameters: scale not given: the % may be the effect or the level left
Oryctolagus cuniculus [22] = organism: Oryctolagus cuniculus; assay: Inhibition of the [Ca2+]-ATPase by the compound (10000 nM) was determined by the decrease in rate of formation of inorganic phosphate compared to control; parameters: scale not given: the % may be the effect or the level left; in short: as §1
Oryctolagus cuniculus [23] = organism: Oryctolagus cuniculus; assay: Inhibition of the [Ca2+]-ATPase by the compound (30 nM) was determined by the decrease in rate of formation of inorganic phosphate compared to control; parameters: scale not given: the % may be the effect or the level left; in short: as §1
Oryctolagus cuniculus [24] = organism: Oryctolagus cuniculus; assay: Inhibition of the [Ca2+]-ATPase by coincubation of the enzyme with the Thapsigargin (activity=49.4) along with the compound at 1 nM concentration; parameters: scale not given: the % may be the effect or the level left
Oryctolagus cuniculus [25] = organism: Oryctolagus cuniculus; assay: Inhibition of the [Ca2+]-ATPase by the compound (200 nM) was determined by the decrease in rate of formation of inorganic phosphate compared to control; parameters: scale not given: the % may be the effect or the level left; in short: as §1
Oryctolagus cuniculus [26] = organism: Oryctolagus cuniculus; assay: Inhibition of the [Ca2+]-ATPase by coincubation of the enzyme with the Thapsigargin (activity=49.4) along with the compound at 30 nM concentration; parameters: scale not given: the % may be the effect or the level left
Oryctolagus cuniculus [27] = organism: Oryctolagus cuniculus; assay: Inhibition of the [Ca2+]-ATPase by coincubation of the enzyme with the Thapsigargin (activity=49.4) along with the compound at 200 nM concentration; parameters: scale not given: the % may be the effect or the level left

Control (Oryctolagus cuniculus [1]): 81.2%
Control (Oryctolagus cuniculus [2]): 55.7%
IC50 [3]: 157 nM
Control (Oryctolagus cuniculus [4]): 34.7%
Control (Oryctolagus cuniculus [5]): 100%
Control (Oryctolagus cuniculus [6]): 66.6%
Control (Oryctolagus cuniculus [7]): 49.3%
Structure (SMILES): C/C=C(/C)C(=O)O[C@H]1C(C)=C2[C@H]([C@@H]1OC(=O)CCCCC)[C@@](C)(OC(C)=O)C[C@H](OC(=O)CCC)[C@@]1(O)[C@H]2O[C@H]2OC(C)(C)O[C@]21C

Control (Oryctolagus cuniculus [8]): 24%
Control (Oryctolagus cuniculus [9]): 87%
Control (Oryctolagus cuniculus [6]): 97%
Control (Oryctolagus cuniculus [10]): 49%
IC50 [11]: 5590 nM
Control (Oryctolagus cuniculus [12]): 53.7%
Control (Oryctolagus cuniculus [13]): 52.3%
Structure (SMILES): C/C=C(/C)C(=O)O[C@H]1C(C)=C2[C@H]([C@@H]1OC(=O)CCCCC)[C@@](C)(O)C[C@H](OC(=O)CCC)[C@@]1(O)[C@H]2O[C@H]2OC(C)(C)O[C@]21C

IC50 [3]: 51.7 nM
Structure (SMILES): C/C=C(/C)C(=O)O[C@H]1C(C)=C2[C@H]([C@@H]1OC(=O)CCCCC)[C@@](C)(OC(C)=O)C[C@H](OC(=O)CCC)[C@@]1(O)[C@H]2O[C@H]2O[C@]21C

Control (Oryctolagus cuniculus [1]): 98.4%
IC50 [3]: 388 nM
Control (Oryctolagus cuniculus [14]): 36.8%
Control (Oryctolagus cuniculus [15]): 52.5%
Control (Oryctolagus cuniculus [16]): 41.6%
Control (Oryctolagus cuniculus [5]): 101%
Control (Oryctolagus cuniculus [6]): 78.6%
Structure (SMILES): C/C=C(/C)C(=O)O[C@H]1C(C)=C2[C@H]([C@@H]1OC(=O)CCCCC)[C@@](C)(OC(C)=O)C[C@H](OC(=O)CCC)[C@@]1(O)[C@H]2O[C@H]2O[C@@H](OCC)O[C@]21C

IC50 [3]: 24.1 nM
Structure (SMILES): C/C=C(/C)C(=O)O[C@H]1C(C)=C2[C@H]([C@@H]1OC(=O)CCCCC)[C@@](C)(OC(C)=O)C[C@H](OC(=O)CCC)[C@@]1(O)[C@H]2O[C@H]2O[C@H](OCC)O[C@]21C

IC50 [3]: 11.2 nM
Structure (SMILES): C/C=C(/C)C(=O)O[C@H]1C(C)=C2[C@H]([C@@H]1OC(=O)CCCCC)[C@@](C)(OC(C)=O)C[C@H](OC(=O)CCC)[C@@]1(O)[C@H]2O[C@H](OCC)[C@@]1(C)O

IC50 [3]: 18.4 nM
Structure (SMILES): C/C=C(/C)C(=O)O[C@H]1C(C)=C2[C@H]([C@@H]1OC(=O)CCCCC)[C@@](C)(OC(C)=O)C[C@H](OC(=O)CCC)[C@@]1(O)[C@H]2O[C@@H](OC(C)=O)[C@@]1(C)O

The next lines start with the compound.

Structure (SMILES): C/C=C(/C)C(=O)O[C@H]1C(C)=C2[C@H]([C@@H]1O)[C@@](C)(O)C[C@H](OC(=O)CCC)[C@@]1(O)[C@H]2O[C@H]2OC(C)(C)O[C@]21C
Control (Oryctolagus cuniculus [17]): 25.1%
Control (Oryctolagus cuniculus [18]): 43.5%
Control (Oryctolagus cuniculus [19]): 50.9%
Control (Oryctolagus cuniculus [20]): 98.6%
IC50 [11]: 60600 nM
Control (Oryctolagus cuniculus [21]): 53.8%
Control (Oryctolagus cuniculus [22]): 82.6%

Structure (SMILES): C/C=C(/C)C(=O)O[C@H]1C(C)=C2[C@H]([C@@H]1OC(=O)CCCCCCC)[C@@](C)(OC(C)=O)C[C@H](OC(=O)CCC)[C@@]1(O)[C@H]2OC(=O)[C@@]1(C)O [THAPSIGARGIN]
IC50 [3]: 9.6 nM

Structure (SMILES): C/C=C(/C)C(=O)O[C@H]1C(C)=C2[C@H]([C@@H]1OC(=O)CCCCC)[C@@](C)(OC(C)=O)C[C@H](OC(=O)CCC)[C@@]1(O)[C@H]2OC(=O)[C@@]1(C)O
IC50 [3]: 9.8 nM

Structure (SMILES): C/C=C(/C)C(=O)O[C@H]1C(C)=C2[C@H]([C@@H]1OC(=O)CCCCCCC)[C@@](C)(O)C[C@H](OC(=O)CCCCCCC)[C@@]1(O)[C@H]2OC(O)[C@@]1(C)O (some centres not stated)
IC50 [3]: 120 nM
Control (Oryctolagus cuniculus [23]): 68.9%
Control (Oryctolagus cuniculus [24]): 51.1%
Control (Oryctolagus cuniculus [5]): 98.4%
Control (Oryctolagus cuniculus [25]): 21.9%
Control (Oryctolagus cuniculus [26]): 34.6%
Control (Oryctolagus cuniculus [27]): 16.2%

Structure (SMILES): C/C=C(/C)C(=O)O[C@H]1C(C)=C2[C@H]([C@@H]1OC(=O)CCCCC)[C@@](C)(OC(C)=O)C[C@H](OC(=O)CCC)[C@@]1(O)[C@H]2O[C@@H](O)[C@@]1(C)O.C/C=C(/C)C(=O)O[C@H]1C(C)=C2[C@H]([C@@H]1OC(=O)CCCCC)[C@@](C)(OC(C)=O)C[C@H](OC(=O)CCC)[C@@]1(O)[C@H]2O[C@H](O)[C@@]1(C)O
IC50 [3]: 15.6 nM
